Laboratory results taken from ChEMBL document CHEMBL2010709, “Pinophilins A and B, inhibitors of mammalian A-, B-, and Y-family DNA polymerases and human cancer cell proliferation” (J Nat Prod, 2012).
Calls of active or inactive are those of the source. The calls are words filed in the database; no cut-off is given here.

Columns and labels:
BALL-1 [1] = test: Growth inhibition of human BALL-1 cells after 24 hrs by WST-1 assay; type: functional; conditions: BALL-1, 24 h
How it was run: (§1)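 Cancer cells were grown in McCoy's 5A with 10% FBS and penicillin/streptomycin, 37 °C, 5% CO2. Cells were seeded at 1 × 10^4 per well, cultured 12 h, then given compound (10 mM DMSO stock diluted in medium, 0.5% DMSO) for 24 h. WST-1 was added for 4 h and absorbance read at 450/630 nm. GI50 given as mean ± SE, five independent experiments.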

[2] = Growth inhibition of HDF cells after 72 hrs by WST-1 assay; type: cell-based; conditions: human
How it was run: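 Normal cells (HDF, HUVEC) were grown in Eagle's MEM with 4.5 g/L glucose, 10% FCS, 5 mM L-glutamine and penicillin/streptomycin, 37 °C, 5% CO2. Cells were seeded at 1 × 10^4 per well, cultured 12 h, then exposed to compound (0.5% DMSO final) for 72 h. Viability was read by WST-1 at 450/630 nm. GI50 given as mean ± SE of five experiments.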

[3] = target: Human immunodeficiency virus type 1 reverse transcriptase (Human immunodeficiency virus 1, UniProt Q72547); test: Inhibition of HIV-1 reverse transcriptase assessed as inhibition of incorporation of dTTP into poly(rA)/oligo(dT)18 after 60 mins
How it was run: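 Enzyme (0.05 units) was preincubated with compound in DMSO at 0 °C for 10 min in Tris-HCl pH 7.5/DTT/glycerol/EDTA buffer, then reacted at 37 °C for 60 min. Substrates were poly(rA)/oligo(dT)18 (A/T = 2/1) plus dTTP for HIV-1 RT, and oligo(dT)18 (3′-OH) primer plus dTTP for calf thymus TdT. Activity was relative to uninhibited control; mean ± SE of three experiments.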

HCT-116 [4] = test: Growth inhibition of against human HCT116 cells after 24 hrs by WST-1 assay; type: functional; conditions: HCT-116, 24 h; how it was run: as §1
[5] = Inhibition of human DNA polymerase epsilon assessed as inhibition of incorporation of dTTP into poly(dA)/oligo(dT)18 after 60 mins
How it was run: (§2)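 Compound in DMSO was sonicated for 30 s, then held with enzyme (0.05 units final) at 0 °C for 10 min in 50 mM Tris-HCl pH 7.5, 1 mM DTT, 50% glycerol, 0.1 mM EDTA. The mixture was added to the standard reaction mix with poly(dA)/oligo(dT)18 (A/T = 2/1) and dTTP, 37 °C, 60 min. Activity was relative to no-inhibitor control; mean ± SE, three independent experiments.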

HCT-116 [6] = test: Cell cycle arrest in human HCT116 cells assessed as accumulation at S-phase at GI50 by tritiated thymidine incorporation assay; type: functional, cell-based
[7] = Inhibition of calf DNA polymerase alpha assessed as inhibition of incorporation of dTTP into poly(dA)/oligo(dT)18 after 60 mins; parameters: species or system Bos taurus; how it was run: as §2
[8] = Inhibition of calf DNA primase of polymerase alpha; parameters: species or system Bos taurus
[9] = target: T1, DNA-directed DNA polymerase (Enterobacteria phage T4, UniProt P04415); test: Inhibition of T4 bacteriophage DNA polymerase assessed as inhibition of incorporation of dTTP into poly(dA)/oligo(dT)18 after 60 mins; parameters: species or system Tequatrovirus T4; how it was run: as §2
T1 sequence (P04415 whole entry): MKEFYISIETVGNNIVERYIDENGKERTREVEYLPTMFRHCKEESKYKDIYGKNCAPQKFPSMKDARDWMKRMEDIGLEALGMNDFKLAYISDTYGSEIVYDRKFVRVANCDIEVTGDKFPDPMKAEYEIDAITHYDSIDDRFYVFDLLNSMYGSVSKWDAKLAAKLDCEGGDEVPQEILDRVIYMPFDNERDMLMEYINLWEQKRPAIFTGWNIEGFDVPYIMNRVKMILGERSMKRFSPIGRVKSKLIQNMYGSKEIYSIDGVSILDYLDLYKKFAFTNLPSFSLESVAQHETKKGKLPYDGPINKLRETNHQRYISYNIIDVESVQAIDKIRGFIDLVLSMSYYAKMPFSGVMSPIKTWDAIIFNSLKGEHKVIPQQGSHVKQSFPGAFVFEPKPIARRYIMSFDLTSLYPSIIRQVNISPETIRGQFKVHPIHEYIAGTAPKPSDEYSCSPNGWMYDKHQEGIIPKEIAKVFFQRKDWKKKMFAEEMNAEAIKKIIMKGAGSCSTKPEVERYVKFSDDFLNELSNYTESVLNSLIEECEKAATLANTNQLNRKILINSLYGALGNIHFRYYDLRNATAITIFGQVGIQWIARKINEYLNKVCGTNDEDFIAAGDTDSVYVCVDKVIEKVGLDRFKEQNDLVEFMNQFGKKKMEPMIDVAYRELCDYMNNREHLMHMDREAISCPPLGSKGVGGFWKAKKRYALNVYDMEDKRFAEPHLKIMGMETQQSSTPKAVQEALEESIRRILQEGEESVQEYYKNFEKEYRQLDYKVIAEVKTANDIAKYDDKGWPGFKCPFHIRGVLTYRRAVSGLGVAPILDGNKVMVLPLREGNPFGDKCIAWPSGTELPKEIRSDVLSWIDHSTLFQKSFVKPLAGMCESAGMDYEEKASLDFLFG

Deoxyribonuclease-1 = Deoxyribonuclease-1 (Bos taurus, UniProt P00639); test: Inhibition of bovine deoxyribonuclease 1 using [3H]-labelled DNA after 30 mins by agarose gel electrophoresis
Sequence of Deoxyribonuclease-1 (P00639 whole entry): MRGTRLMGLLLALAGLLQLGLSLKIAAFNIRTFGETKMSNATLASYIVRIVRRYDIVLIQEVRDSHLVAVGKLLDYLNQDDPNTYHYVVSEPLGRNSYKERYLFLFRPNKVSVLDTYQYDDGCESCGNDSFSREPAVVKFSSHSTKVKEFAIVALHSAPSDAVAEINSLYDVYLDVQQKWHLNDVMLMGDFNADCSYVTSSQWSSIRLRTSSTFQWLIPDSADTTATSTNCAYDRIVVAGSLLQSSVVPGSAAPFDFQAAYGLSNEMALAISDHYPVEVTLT

[10] = Inhibition of human His6-tagged DNA polymerase gamma expressed using baculovirus assessed as inhibition of incorporation of dTTP into poly(dA)/oligo(dT)18 after 60 mins; how it was run: as §2
BALL-1 [11] = test: Cell cycle arrest in human BALL-1 cells assessed as accumulation at S-phase at GI50 by tritiated thymidine incorporation assay; type: functional, cell-based
[12] = Inhibition of Thermus aquaticus DNA polymerase assessed as inhibition of incorporation of dTTP into poly(dA)/oligo(dT)18 after 60 mins at 74 degC
How it was run: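 Taq pol (0.05 units) was preincubated with compound (DMSO, sonicated) at 0 °C for 10 min, then reacted with poly(dA)/oligo(dT)18 (A/T = 2/1) and dTTP at 74 °C for 60 min. Activity was expressed relative to no-inhibitor control; mean ± SE, three independent experiments.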

[13] = Inhibition of T7 RNA polymerase assessed as inhibition of incorporation of [3H]UTP after 30 mins by liquid scintillation counting; parameters: species or system Escherichia phage T7
[14] = target: DNA polymerase eta (Homo sapiens) (UniProt Q9Y253); test: Inhibition of C-terminal-His6-tagged human pol eta expressed in Escherichia coli assessed as inhibition of incorporation of dTTP into poly(dA)/oligo(dT)18 after 60 mins
Sequence of DNA polymerase eta (Homo sapiens) (Q9Y253 whole entry, looked up, the tested form may be a part): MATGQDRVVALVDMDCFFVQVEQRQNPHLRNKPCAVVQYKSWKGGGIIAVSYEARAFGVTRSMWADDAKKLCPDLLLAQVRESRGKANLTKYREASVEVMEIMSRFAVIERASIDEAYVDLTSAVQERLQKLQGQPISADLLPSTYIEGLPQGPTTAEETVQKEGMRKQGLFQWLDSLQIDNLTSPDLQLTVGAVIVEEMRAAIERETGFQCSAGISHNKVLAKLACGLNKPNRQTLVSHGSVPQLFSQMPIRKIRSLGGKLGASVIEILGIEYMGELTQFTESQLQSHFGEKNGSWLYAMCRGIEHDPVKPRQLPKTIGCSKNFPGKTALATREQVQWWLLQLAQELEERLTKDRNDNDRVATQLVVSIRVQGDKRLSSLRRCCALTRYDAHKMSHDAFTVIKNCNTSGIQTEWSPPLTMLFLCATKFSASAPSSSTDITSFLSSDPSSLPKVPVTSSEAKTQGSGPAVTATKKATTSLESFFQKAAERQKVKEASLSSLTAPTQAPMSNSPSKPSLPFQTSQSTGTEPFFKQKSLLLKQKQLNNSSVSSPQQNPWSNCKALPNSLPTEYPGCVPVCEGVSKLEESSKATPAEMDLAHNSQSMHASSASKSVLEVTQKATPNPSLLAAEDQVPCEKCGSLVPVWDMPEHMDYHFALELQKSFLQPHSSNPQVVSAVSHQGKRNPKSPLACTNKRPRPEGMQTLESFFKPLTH

Escherichia coli = test: Inhibition of Escherichia coli polymerase DNA polymerase 1 Klenow fragment assessed as inhibition of incorporation of dTTP into activated DNA primer after 60 mins
Tequatrovirus T4 = test: Inhibition of T4 bacteriophage DNA polymerase assessed as inhibition of incorporation of dTTP into activated DNA primer after 60 mins
Oryza sativa = test: Inhibition of rice cv. Nipponbare recombinant C-terminal-His6-tagged DNA polymerase lambda expressed in Escherichia coli assessed as inhibition of incorporation of dTTP into activated DNA primer after 60 mins

SMILES	GI50 (BALL-1 [1]) [µM]	GI50 at 72 h [2] [µM]	IC50 [3] [µM]	GI50 (HCT-116 [4]) [µM]	IC50 [5] [µM]	Activity (HCT-116 [6])	IC50 [7] [µM]	IC50 [8] [µM]	IC50 [9] [µM]	IC50 (Deoxyribonuclease-1) [µM]	IC50 [10] [µM]	Activity (BALL-1 [11])	IC50 [12] [µM]	IC50 [13] [µM]	IC50 [14] [µM]	inhibition (Escherichia coli)	inhibition (Tequatrovirus T4)	inhibition (Oryza sativa)
C/C=C/C1=CC2=CC(=O)[C@@](C)(O)[C@@H](OC(=O)c3c(C)cc(O)cc3O)[C@@H]2CO1	62	> 200	> 200	64.6	65.6	Active	63.2	> 200	> 200	> 200	67.3	Active	> 200	> 200	63.1	inactive	inactive	inactive
Cc1cc(O)cc(O)c1C(=O)O[C@H]1[C@@H]2COC(/C=C/CO)=CC2=CC(=O)[C@@]1(C)O [PINOPHILIN B]	90.4	> 200	> 200	92.5	93.9	Active	89.5	> 200	> 200	> 200	93.7	Active	> 200	> 200	92.1	inactive	inactive	inactive
C/C=C/C1=CC2=CC(=O)[C@@](C)(OC(=O)c3c(C)cc(O)cc3O)[C@@H](O)[C@@H]2CO1 [PINOPHILIN A]	50.2	> 200	> 200	51.3	52	Active	49.1	> 200	> 200	> 200	55.6	Active	> 200	> 200	50.9	inactive	inactive	inactive
